Measurements pooled from the literature.
Protocols differ between the studies behind these lines. pIC50: −log10 of the molar value. Converted amounts (≈) assume the structure as drawn.

COC1CN(C(=O)c2sc3ncccc3c2N)C1
pIC50 (HepG2; cell growth or viability; 72 h): < 4.00

N.N.[Cl][Pt][Cl]
pIC50 (Ramos; cell growth or viability, ATP luminescence; 72 h): 5.56

O=c1c2cc(Cl)ncc2[nH]c(=S)n1Cc1cccnc1
MIC90 (Mycobacterium tuberculosis; microbial growth; H37RV): 17.6 µM (≈ 5.36 µg/mL)

CCCCN(CCCC)C(=N)CC(O)c1cc2c(F)cc(F)cc2c2cc(C(F)(F)F)ccc12 (stereo not drawn)
pIC50 (HepG2; cell growth or viability, neutral red; 24 h): 4.78

COc1ccc(-c2cc(C(F)(F)F)c3c(N)c(C(=O)NC(C)C4CCCCC4)sc3n2)cc1 (stereo not drawn)
pIC50 (HepG2; cell growth or viability; 72 h): < 4.00

O=C(Nc1ccc(Cl)cc1)Nc1cccc(-c2cn(Cc3ccc(Br)cc3)nn2)c1
viability (Huh-7; cell growth or viability, CCK-8; 50 µM, 72 h): 13.1%

COc1ccc(-c2cc(C(F)(F)F)c3c(N)c(C(=O)NC4COC4)sc3n2)cc1
pIC50 (HepG2; cell growth or viability; 72 h): < 4.00

N#Cc1ccc(NC(=N)CC(O)c2cc3c(F)cc(F)cc3c3cc(C(F)(F)F)ccc23)cc1 (stereo not drawn)
pIC50 (HepG2; cell growth or viability, neutral red; 24 h): < 4.60

CC(C)C(=O)OCc1cc2[nH]c(=S)n(Cc3cncc(C#N)c3)c(=O)c2cc1Cl
MIC90 (Mycobacterium tuberculosis; microbial growth; H37RV): 5.52 µM (≈ 2.37 µg/mL)

N=C(CC(O)c1cc2c(F)cc(F)cc2c2cc(C(F)(F)F)ccc12)Nc1cccc(F)c1 (stereo not drawn)
pIC50 (HepG2; cell growth or viability, neutral red; 24 h): 4.94

CCC(NC(=O)c1sc2nc(-c3ccc(OC)cc3)cc(C(F)(F)F)c2c1N)c1ccccc1 (stereo not drawn)
pIC50 (HepG2; cell growth or viability; 72 h): < 4.00

N=C(CC(O)c1cc2c(F)cc(F)cc2c2cc(C(F)(F)F)ccc12)Nc1ccc(Br)c(F)c1 (stereo not drawn)
pIC50 (HepG2; cell growth or viability, neutral red; 24 h): 4.55

O=c1c2cc(Cl)c(CO)cc2[nH]c(=S)n1Cc1cncnc1
MIC90 (Mycobacterium tuberculosis; microbial growth; H37RV): 3.23 µM (≈ 1.08 µg/mL)

N=C(CC(O)c1cc2c(F)cc(F)cc2c2cc(C(F)(F)F)ccc12)NCc1ccc(F)cc1 (stereo not drawn)
pIC50 (HepG2; cell growth or viability, neutral red; 24 h): 5.14

N#Cc1cc2[nH]c(=S)n(Cc3cccnc3)c(=O)c2cc1Cl
MIC90 (Mycobacterium tuberculosis; microbial growth; H37RV): > 100 µM
